In ChEMBL document CHEMBL4325852, “Design, synthesis, and discovery of ocotillol-type amide derivatives as orally available modulators of P-glycoprotein-mediated multidrug resistance” (Eur J Med Chem, 2019):

Columns and labels:
Format in all cases: cell-based
[1] = biological target: T1, ATP-dependent translocase ABCB1 (Homo sapiens, UniProt P08183); assay: Reversal of P-gp-mediated multidrug resistance in human KBV cells assessed as potentiation of paclitaxel-induced cytotoxicity by measuring cell survival at 5 uM after 72 hrs by MTT assay (reference value: 104 +/- 8%)
[2] = biological target: T1, ATP-dependent translocase ABCB1; assay: Reversal of P-gp-mediated multidrug resistance in human KBV cells assessed as potentiation of paclitaxel-induced cytotoxicity by measuring cell survival at 10 uM after 72 hrs by MTT assay (reference value: 104 +/- 8%)
[3] = Cytotoxicity against human KBV cells assessed as cell survival at 10 uM after 72 hrs by MTT assay relative to control; settings: read-out: Survival
How it was run: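 KBV (Pgp-overexpressing MDR line) grown in DMEM/10% FCS, kept in 10 nM paclitaxel; seeded, compound (DMSO stock) added next day, 72 h; MTT 2 h, formazan in DMSO, A570 gives survival vs DMSO solvent control; n = 1-3 independent experiments, mean ± SD.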

T1 sequence (P08183 whole entry): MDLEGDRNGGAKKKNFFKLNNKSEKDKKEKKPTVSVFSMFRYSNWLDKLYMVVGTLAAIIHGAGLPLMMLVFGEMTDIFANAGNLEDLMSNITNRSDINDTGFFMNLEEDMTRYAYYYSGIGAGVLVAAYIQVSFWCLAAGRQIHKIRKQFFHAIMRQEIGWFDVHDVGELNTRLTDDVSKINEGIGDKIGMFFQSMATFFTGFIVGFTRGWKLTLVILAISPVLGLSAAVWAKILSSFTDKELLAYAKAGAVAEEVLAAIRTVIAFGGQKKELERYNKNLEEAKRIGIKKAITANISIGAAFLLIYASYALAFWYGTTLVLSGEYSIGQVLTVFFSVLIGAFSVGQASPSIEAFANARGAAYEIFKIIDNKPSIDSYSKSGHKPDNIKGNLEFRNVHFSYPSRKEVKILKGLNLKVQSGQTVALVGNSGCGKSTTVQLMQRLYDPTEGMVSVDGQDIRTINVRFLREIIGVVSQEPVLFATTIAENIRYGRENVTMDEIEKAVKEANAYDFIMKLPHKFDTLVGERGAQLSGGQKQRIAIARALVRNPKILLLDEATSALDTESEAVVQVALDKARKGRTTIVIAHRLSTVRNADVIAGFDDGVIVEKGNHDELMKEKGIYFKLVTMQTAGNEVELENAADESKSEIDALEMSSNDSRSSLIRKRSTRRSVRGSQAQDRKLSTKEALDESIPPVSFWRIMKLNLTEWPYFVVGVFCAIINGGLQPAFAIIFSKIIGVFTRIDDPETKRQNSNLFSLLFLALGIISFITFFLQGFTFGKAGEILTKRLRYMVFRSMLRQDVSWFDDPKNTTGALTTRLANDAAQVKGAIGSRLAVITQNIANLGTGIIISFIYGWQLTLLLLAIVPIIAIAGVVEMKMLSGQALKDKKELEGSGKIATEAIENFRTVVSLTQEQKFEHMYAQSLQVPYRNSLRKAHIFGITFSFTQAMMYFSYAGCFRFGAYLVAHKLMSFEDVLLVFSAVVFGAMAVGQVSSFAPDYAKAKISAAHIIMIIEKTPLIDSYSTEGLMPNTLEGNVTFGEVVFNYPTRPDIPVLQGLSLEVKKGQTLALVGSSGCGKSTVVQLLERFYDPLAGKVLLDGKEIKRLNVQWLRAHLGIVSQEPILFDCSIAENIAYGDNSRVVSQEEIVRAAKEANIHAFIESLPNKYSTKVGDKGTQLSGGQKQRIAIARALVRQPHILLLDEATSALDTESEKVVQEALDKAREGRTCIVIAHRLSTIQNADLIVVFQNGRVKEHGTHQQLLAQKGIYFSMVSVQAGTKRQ

SMILES	Survival [1] [%]	Survival [2] [%]	viability at 72 h, 10 µM [3] [%]
CC(C)(O)[C@H]1CC[C@@](C)([C@H]2CC[C@]3(C)[C@@H]2[C@H](O)C[C@@H]2[C@@]4(C)CC[C@H](NC(=O)CCCCCCCN)C(C)(C)[C@@H]4CC[C@]23C)O1	84	38	80
CC(C)(O)[C@H]1CC[C@@](C)([C@H]2CC[C@]3(C)[C@@H]2[C@H](O)C[C@@H]2[C@@]4(C)CC[C@H](NC(=O)c5ccc(N)cc5)C(C)(C)[C@@H]4CC[C@]23C)O1	77	47	75
CC(C)(C)OC(=O)Nc1ccc(C(=O)N[C@H]2CC[C@]3(C)[C@H]4C[C@@H](O)[C@@H]5[C@@H]([C@]6(C)CC[C@H](C(C)(C)O)O6)CC[C@@]5(C)[C@]4(C)CC[C@H]3C2(C)C)cc1	54	46	77
CC(C)(C)OC(=O)NCCCCCCCC(=O)N[C@H]1CC[C@]2(C)[C@H]3C[C@@H](O)[C@@H]4[C@@H]([C@]5(C)CC[C@H](C(C)(C)O)O5)CC[C@@]4(C)[C@]3(C)CC[C@H]2C1(C)C	54	39	106
CC(C)(O)[C@H]1CC[C@@](C)([C@H]2CC[C@]3(C)[C@@H]2[C@H](O)C[C@@H]2[C@@]4(C)CC[C@H](NC(=O)CCCN)C(C)(C)[C@@H]4CC[C@]23C)O1	100	85	77
CC(C)(O)[C@H]1CC[C@@](C)([C@H]2CC[C@]3(C)[C@@H]2[C@H](O)C[C@@H]2[C@@]4(C)CC[C@H](NC(=O)CN)C(C)(C)[C@@H]4CC[C@]23C)O1	99	49	103
CC(C)(O)[C@H]1CC[C@@](C)([C@H]2CC[C@]3(C)[C@@H]2[C@H](O)C[C@@H]2[C@@]4(C)CC[C@H](NC(=O)c5ccccc5)C(C)(C)[C@@H]4CC[C@]23C)O1	59	39	101
CC(C)(O)[C@@H]1CC[C@@](C)([C@H]2CC[C@]3(C)[C@@H]2[C@H](O)C[C@@H]2[C@@]4(C)CC[C@H](O)C(C)(C)[C@@H]4CC[C@]23C)O1		104	111
CCCC(=O)N[C@H]1CC[C@]2(C)[C@H]3C[C@@H](O)[C@@H]4[C@@H]([C@]5(C)CC[C@H](C(C)(C)O)O5)CC[C@@]4(C)[C@]3(C)CC[C@H]2C1(C)C	89	55	103
CC(C)(C)OC(=O)NCCCCCC(=O)N[C@H]1CC[C@]2(C)[C@H]3C[C@@H](O)[C@@H]4[C@@H]([C@]5(C)CC[C@@H](C(C)(C)O)O5)CC[C@@]4(C)[C@]3(C)CC[C@H]2C1(C)C	65	40	79
CC(C)(O)[C@@H]1CC[C@@](C)([C@H]2CC[C@]3(C)[C@@H]2[C@H](O)C[C@@H]2[C@@]4(C)CC[C@H](NC(=O)c5cccnc5)C(C)(C)[C@@H]4CC[C@]23C)O1	115	61	91
CC(C)(O)[C@@H]1CC[C@@](C)([C@H]2CC[C@]3(C)[C@@H]2[C@H](O)C[C@@H]2[C@@]4(C)CC[C@H](NC(=O)c5ccccc5)C(C)(C)[C@@H]4CC[C@]23C)O1	90	48	116
CC(C)(O)[C@H]1CC[C@@](C)([C@H]2CC[C@]3(C)[C@@H]2[C@H](O)C[C@@H]2[C@@]4(C)CC[C@H](O)C(C)(C)[C@@H]4CC[C@]23C)O1		95	94
CC(C)(O)[C@@H]1CC[C@@](C)([C@H]2CC[C@]3(C)[C@@H]2[C@H](O)C[C@@H]2[C@@]4(C)CC[C@H](NC(=O)CN)C(C)(C)[C@@H]4CC[C@]23C)O1	98	115	90
CC(C)(C)OC(=O)NCC(=O)N[C@H]1CC[C@]2(C)[C@H]3C[C@@H](O)[C@@H]4[C@@H]([C@]5(C)CC[C@@H](C(C)(C)O)O5)CC[C@@]4(C)[C@]3(C)CC[C@H]2C1(C)C	61	42	96
CC(C)(C)OC(=O)NCCCCCCCC(=O)N[C@H]1CC[C@]2(C)[C@H]3C[C@@H](O)[C@@H]4[C@@H]([C@]5(C)CC[C@@H](C(C)(C)O)O5)CC[C@@]4(C)[C@]3(C)CC[C@H]2C1(C)C	54	41	111

SMILES	Survival [1] [%]	Survival [2] [%]	viability at 72 h, 10 µM [3] [%]
CC(C)(C)OC(=O)NCCCC(=O)N[C@H]1CC[C@]2(C)[C@H]3C[C@@H](O)[C@@H]4[C@@H]([C@]5(C)CC[C@H](C(C)(C)O)O5)CC[C@@]4(C)[C@]3(C)CC[C@H]2C1(C)C	48	34	67
CCCCCCCC(=O)N[C@H]1CC[C@]2(C)[C@H]3C[C@@H](O)[C@@H]4[C@@H]([C@]5(C)CC[C@H](C(C)(C)O)O5)CC[C@@]4(C)[C@]3(C)CC[C@H]2C1(C)C	56	39	70
CC(C)(O)[C@@H]1CC[C@@](C)([C@H]2CC[C@]3(C)[C@@H]2[C@H](O)C[C@@H]2[C@@]4(C)CC[C@H](N)C(C)(C)[C@@H]4CC[C@]23C)O1	102	88	91
CC(C)(O)[C@@H]1CC[C@@](C)([C@H]2CC[C@]3(C)[C@@H]2[C@H](O)C[C@@H]2[C@@]4(C)CC[C@H](NC(=O)c5ccccc5O)C(C)(C)[C@@H]4CC[C@]23C)O1	61	36	96
CC(C)(O)[C@@H]1CC[C@@](C)([C@H]2CC[C@]3(C)[C@@H]2[C@H](O)C[C@@H]2[C@@]4(C)CC[C@H](NC(=O)CCCCCN)C(C)(C)[C@@H]4CC[C@]23C)O1	105	101	79
CC(C)(O)[C@@H]1CC[C@@](C)([C@H]2CC[C@]3(C)[C@@H]2[C@H](O)C[C@@H]2[C@@]4(C)CC[C@H](NC(=O)CCCCCCCN)C(C)(C)[C@@H]4CC[C@]23C)O1	118	76	118
CCCCCC(=O)N[C@H]1CC[C@]2(C)[C@H]3C[C@@H](O)[C@@H]4[C@@H]([C@]5(C)CC[C@H](C(C)(C)O)O5)CC[C@@]4(C)[C@]3(C)CC[C@H]2C1(C)C	69	43	101
CC(C)(O)[C@H]1CC[C@@](C)([C@H]2CC[C@]3(C)[C@@H]2[C@H](O)C[C@@H]2[C@@]4(C)CC[C@H](NC(=O)c5ccccc5C(=O)O)C(C)(C)[C@@H]4CC[C@]23C)O1	96	85	105
CC(C)(O)[C@H]1CC[C@@](C)([C@H]2CC[C@]3(C)[C@@H]2[C@H](O)C[C@@H]2[C@@]4(C)CC[C@H](NC(=O)CCCCCN)C(C)(C)[C@@H]4CC[C@]23C)O1	91	91	86
CC(C)(O)[C@H]1CC[C@@](C)([C@H]2CC[C@]3(C)[C@@H]2[C@H](O)C[C@@H]2[C@@]4(C)CC[C@H](NC(=O)c5cccnc5)C(C)(C)[C@@H]4CC[C@]23C)O1	55	49	87
CC(C)(C)OC(=O)NCCCC(=O)N[C@H]1CC[C@]2(C)[C@H]3C[C@@H](O)[C@@H]4[C@@H]([C@]5(C)CC[C@@H](C(C)(C)O)O5)CC[C@@]4(C)[C@]3(C)CC[C@H]2C1(C)C	90	44	94
CC(C)(O)[C@H]1CC[C@@](C)([C@H]2CC[C@]3(C)[C@@H]2[C@H](O)C[C@@H]2[C@@]4(C)CC[C@H](NC(=O)c5ccccc5O)C(C)(C)[C@@H]4CC[C@]23C)O1	51	40	100
CCCCCC(=O)N[C@H]1CC[C@]2(C)[C@H]3C[C@@H](O)[C@@H]4[C@@H]([C@]5(C)CC[C@@H](C(C)(C)O)O5)CC[C@@]4(C)[C@]3(C)CC[C@H]2C1(C)C	78	44	98
CC(C)(O)[C@@H]1CC[C@@](C)([C@H]2CC[C@]3(C)[C@@H]2[C@H](O)C[C@@H]2[C@@]4(C)CC[C@H](NC(=O)CCCN)C(C)(C)[C@@H]4CC[C@]23C)O1	111	102	105
CC(C)(C)OC(=O)NCC(=O)N[C@H]1CC[C@]2(C)[C@H]3C[C@@H](O)[C@@H]4[C@@H]([C@]5(C)CC[C@H](C(C)(C)O)O5)CC[C@@]4(C)[C@]3(C)CC[C@H]2C1(C)C	48	42	95
